These results are taken from PubChem BioAssay.

Active and inactive are the calls of the source.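 Rule for the calls, unless noted: active = NADPH fluorescence slope more negative than the mean of all samples by about 3 SD, 99.7% confidence; inactive = the rest.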

Experiment [1] in a line: inhibitors of TNFa-induced NFkB p65 translocation, primary screen, imaging, HUVEC, MLSMR starter and 10KST1 sets (AID 438;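 active = inhibition above 20% together with a positive visual image hit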;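 note: compound added about 3h40 before a 20 min TNFalpha stimulation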;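 for inhibition: signal is the nuclear over cytoplasmic p65 intensity ratio per well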). Conditions: HUVEC TNFa-induced p65 nuclear translocation; cell count: measured here: nuclei count (cytotoxicity indicator), at 2.08 µM; inhibition: at 2 µM, stronger effect = higher value, 0% TNFa-plus-vehicle, 100% no-TNFa wells.
The nature of experiment [2]: reduction of polyQ htt aggregates in cells – imaging, exon1htt(103Q)mCFP cells, high-content imaging, primary screen (AID 483;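 active = visual image review flags a hit and inhibition of aggregation exceeds 20%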;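 note: compound exposure lasted 3 days before fixation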;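 for nuclei count: percent of the per-plate median nuclei count of sample wells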). Particulars: exon1htt(103Q)mCFP cell line, aggregate imaging, at 2 µM; inhibition of aggregation: stronger effect = higher value; nuclei count: measured here: cell count, toxicity.
Experiment [3] in a line: endothelial E-selectin expression blockers – imaging, HUVEC, immunofluorescence, MLSMR starter and 10KST1 sets, primary screen (AID 487;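 active = visually confirmed hit in the image check and inhibition above 20%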;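 for inhibition: signal is fraction of cell area covered by stained E-selectin grains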;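 for nuclei count: 100% = median nuclei count of all wells on the same plate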). Particulars: HUVEC TNFalpha-induced E-selectin immunofluorescence imaging, at 2 µM; inhibition: stronger effect = higher value; nuclei count: measured here: cell number, toxicity.
For experiment [4], the target named is Voltage-gated potassium channel subunit beta-2 (Rattus norvegicus) (UniProt P62483). Description: inhibitors of rat Kvbeta2 reductase activity – biochemical, NADPH fluorescence, primary screen (AID 622;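 active = fluorescence slope higher than the sample average by over 3 SD, cut at about -0.22 in these data, passing the limit was not always enough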;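 note: slope of raw intensity against log time taken from 70 to 1610 s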). Particulars: recombinant KvBeta, 4-cyanobenzaldehyde reduction, at 10 µM, stronger effect = higher value.
Voltage-gated potassium channel subunit beta-2 (Rattus norvegicus), sequence (P62483 whole entry, looked up): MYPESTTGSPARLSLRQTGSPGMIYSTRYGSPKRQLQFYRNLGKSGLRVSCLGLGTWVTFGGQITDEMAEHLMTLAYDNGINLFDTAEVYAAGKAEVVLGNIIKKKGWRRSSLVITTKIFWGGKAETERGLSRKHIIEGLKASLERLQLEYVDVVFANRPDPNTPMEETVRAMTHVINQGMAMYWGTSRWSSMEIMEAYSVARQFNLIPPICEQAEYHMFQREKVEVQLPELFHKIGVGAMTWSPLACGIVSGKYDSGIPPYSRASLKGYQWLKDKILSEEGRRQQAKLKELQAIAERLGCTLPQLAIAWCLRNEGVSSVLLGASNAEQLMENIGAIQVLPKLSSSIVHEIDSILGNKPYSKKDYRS
Experiment [5] has the same target. Description: enhancers of rat Kvbeta2 NADPH turnover – biochemical, NADPH fluorescence, primary screen (AID 623).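 Note: fluorescence intensity change per second fitted from 20 to 320 s.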 Conditions: Recombinant KvBeta, NADPH fluorescence decrease slope, 10 min; at 10 µM; stronger effect = lower value.
Experiment [6] concerns the target Muscarinic acetylcholine receptor M4 (Homo sapiens) (UniProt P08173). Description: M4-linked GIRK flux change, two-sided – cell-based, HEK293 M4/GIRK, thallium flux, BTC-AM, M4 allosteric agonist project, primary screen (AID 625;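 active = fluorescence slope after compound addition differing from the mean of all tested samples at 99.7% confidence, mostly higher but some lower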;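 note: thallium influx through GIRK channels coupled to M4 in HEK293 cells with BTC-AM dye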). Particulars: at 10 µM, actives lie on both sides. Put shortly:
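Material: M4/GIRK1/GIRK2 stable HEK293 cell line. Medium: pH 7.3 thallium assay buffer. Dosing: single compound concentration, 10 µM final. Schedule: 1 h dye loading, 2 min kinetic read. Measured by: kinetic fluorescence with BTC-AM dye. Read-out: post-addition slope, 15–24 s, of baseline-normalized fluorescence. Benchmarks: carbachol and DMSO controls.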

A short description of experiment [7]: blockers of RIG-like receptor reporter activation – cell-based, Sendai virus stimulus, luciferase, 10K MLSCN set, TLR/RLR signaling modifier project, primary screen (AID 602276;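 active = inhibition at or above 50% at 10 µM; inactive = inhibition below 50%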;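 note: firefly luciferase from ISG56 promoter only with Renilla not read in this screen; 0% = Sendai virus plus DMSO and 100% = medium plus DMSO without virus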). Particulars: HEK293 RL24 IRF3 luciferase reporter, at 10 µM, stronger effect = higher value. For orientation: Reporter assays use an easily measured gene product as a stand-in for the process of interest.

Experiment [8] in a line: TLR3 IRF3 reporter activation blockers – cell-based, poly I:C stimulus, luciferase, 10K MLSCN set, primary screen (AID 602277;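 active = inhibition of the reporter signal at or above 50%; inactive = inhibition below 50%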). Conditions: HEK293-TLR3 RL24 IRF3 luciferase reporter, at 10 µM, stronger effect = higher value.

Muscarinic acetylcholine receptor M4 (Homo sapiens), sequence (P08173 whole entry, looked up): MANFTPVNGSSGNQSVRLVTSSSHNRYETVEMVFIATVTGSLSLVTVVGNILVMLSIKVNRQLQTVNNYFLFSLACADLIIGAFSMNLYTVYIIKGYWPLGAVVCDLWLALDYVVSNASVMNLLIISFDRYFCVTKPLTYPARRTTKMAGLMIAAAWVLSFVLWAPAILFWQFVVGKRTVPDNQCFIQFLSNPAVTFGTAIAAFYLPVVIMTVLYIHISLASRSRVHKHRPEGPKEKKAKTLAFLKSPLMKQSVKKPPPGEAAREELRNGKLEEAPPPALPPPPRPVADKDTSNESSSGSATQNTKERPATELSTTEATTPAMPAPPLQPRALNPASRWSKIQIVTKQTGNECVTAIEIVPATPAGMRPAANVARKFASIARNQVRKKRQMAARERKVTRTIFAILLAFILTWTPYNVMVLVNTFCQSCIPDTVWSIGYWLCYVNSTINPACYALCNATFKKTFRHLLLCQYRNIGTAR

A word on the inhibition: it is the relative decrease from the control value, in per cent. In the case of `CCOc1ccc(NC(=O)CSc2nnnn2CC(=O)O)cc1`, the cell count in experiment [1] turned out to be 482. In addition, the inhibition in experiment [1] was -1.4% (inactive); in experiment [3], -110% (inactive); in experiment [7], 10.5% (inactive); in experiment [8], 14.4% (inactive). For the same compound, the inhibition of aggregation in experiment [2] was -19.1% (inactive). Moreover, the nuclei count worked out at 112% in experiment [2] and 122% in experiment [3]. Also, the fluorescence slope is -0.561 (inactive) in experiment [4] and 0.00555 (inactive) in experiment [6]. The NADPH fluorescence slope in experiment [5] was -4.1e-05 (inactive).
As to `O=c1[nH]c2c(s1)C(c1ccco1)C1C3CCC(C3)C1S2` (stereo not given), in experiment [1], the cell count was determined as 220. The inhibition in experiment [1] is 9.2% (inactive); in experiment [3], -32.2% (inactive); in experiment [7], 12.1% (inactive); in experiment [8], 26.3% (inactive). In addition, the inhibition of aggregation in experiment [2] was 12.3% (inactive). For the same compound, the nuclei count in experiment [2] amounted to 89.5%; in experiment [3], 108%. For the same compound, the fluorescence slope in experiment [4] is -0.574 (inactive); in experiment [6] it was 0.00506 (inactive). In addition, in experiment [5], the NADPH fluorescence slope is -4.2e-05 (inactive).
As for `CC1=C(C#N)C(=O)NC(C)(C)C1`, in experiment [1], the cell count is 410. Besides, the inhibition was 4.1% (inactive) in experiment [1], 6.4% (inactive) in experiment [3], 13.9% (inactive) in experiment [7] and 21.4% (inactive) in experiment [8]. For the same compound, the inhibition of aggregation in experiment [2] is -3.7% (inactive). In addition, the nuclei count was 100% in experiment [2] and 109% in experiment [3]. The fluorescence slope in experiment [4] was -0.413 (inactive); in experiment [6], 0.00867 (inactive). For the same compound, in experiment [5], the NADPH fluorescence slope is 1.8e-05 (inactive).
As to `O=C(Cn1cnc2c(nnn2-c2ccc(F)cc2)c1=O)NCc1ccco1`, the cell count in experiment [1] came to 657. In addition, the inhibition in experiment [1] is 9.2% (inactive); in experiment [3], -8.8% (inactive); in experiment [7] it was 5.73% (inactive); in experiment [8], 12% (inactive). Besides, the inhibition of aggregation in experiment [2] was -33.9% (inactive). The nuclei count in experiment [2] was determined as 78.6%; in experiment [3], 122%. Also, the values for the fluorescence slope in experiment [4] and in experiment [6] were -0.596 (inactive) and 0.00537 (inactive), respectively. Further, the NADPH fluorescence slope in experiment [5] was -4.4e-06 (inactive).
In the case of `CCOc1ccc(C(c2nnnn2Cc2ccccc2)N2CCN(C(=O)c3ccco3)CC2)cc1` (stereo not given), in experiment [1], the cell count came out at 621. Moreover, the inhibition in experiment [1] is -0.2% (inactive); in experiment [3] it was 20% (inactive); in experiment [7], -3.47% (inactive); in experiment [8], 9.07% (inactive). Further, in experiment [2], the inhibition of aggregation is -6.3% (inactive). The nuclei count in experiment [2] turned out to be 101%; in experiment [3], 104%. In addition, the fluorescence slope in experiment [4] is -0.492 (inactive); in experiment [6] it was 0.00546 (inactive). Further, the NADPH fluorescence slope in experiment [5] is -2.2e-06 (inactive).
In the case of `CNC(=O)c1c(O)c2cccc3c2n(c1=O)CC3`, the cell count in experiment [1] turned out to be 446. Further, the inhibition in experiment [1] was -8.8% (inactive); in experiment [3] it was -60.1% (inactive); in experiment [7], 1.98% (inactive); in experiment [8] it was -8.91% (inactive). Also, the inhibition of aggregation in experiment [2] was -3.8% (inactive). Also, the nuclei count in experiment [2] is 57%; in experiment [3], 99%. Also, the fluorescence slope was -0.545 (inactive) in experiment [4] and 0.00595 (inactive) in experiment [6]. The NADPH fluorescence slope in experiment [5] was -5.3e-05 (inactive).
Turning to `CS(=O)(=O)c1ncc(Cl)c(C(=O)Nc2ccc(N3CCOCC3)cc2)n1`, the cell count in experiment [1] worked out at 351. Further, the inhibition in experiment [1] is -2.1% (inactive); in experiment [3] it was 24.9% (inactive); in experiment [7], 21.4% (inactive); in experiment [8], 62.8% (active). The inhibition of aggregation in experiment [2] was -35.6% (inactive). The nuclei count in experiment [2] came to 112%; in experiment [3], 111%. Besides, the fluorescence slope was -0.46 (inactive) in experiment [4] and 0.00607 (inactive) in experiment [6]. Further, the NADPH fluorescence slope in experiment [5] was 2.2e-05 (inactive).
On to `CCn1nnnc1NCc1cccn1C`, for which the cell count in experiment [1] stood at 401. Also, the inhibition was 11% (inactive) in experiment [1], -41.2% (inactive) in experiment [3], 16.1% (inactive) in experiment [7] and 22% (inactive) in experiment [8]. For the same compound, the inhibition of aggregation in experiment [2] is -12% (inactive). Besides, the values for the nuclei count in experiment [2] and in experiment [3] were 110% and 100%, respectively. Further, the fluorescence slope in experiment [4] is -0.414 (inactive); in experiment [6], 0.00612 (inactive). The NADPH fluorescence slope in experiment [5] is 0.000106 (inactive).
With `CCn1c(=O)n(CC(=O)NCc2ccccc2OC)c(=O)c2ccccc21`, the cell count in experiment [1] was 467. Moreover, the inhibition in experiment [1] was -30.1% (inactive); in experiment [3], -106% (inactive); in experiment [7], 18.2% (inactive); in experiment [8], 23.1% (inactive). The inhibition of aggregation in experiment [2] is -16.5% (inactive). Further, the nuclei count in experiment [2] is 100%; in experiment [3] it was 92%. Besides, the fluorescence slope in experiment [4] was -0.555 (inactive); in experiment [6] it was 0.00528 (inactive). Moreover, in experiment [5], the NADPH fluorescence slope is -4.7e-05 (inactive).
With `COc1cccc(/C(O)=C2/C(=O)C(=O)N(CCN3CCOCC3)C2c2cccnc2)c1` (stereo not given), in experiment [1], the cell count was 270. In addition, the inhibition in experiment [1] is 15% (inactive); in experiment [3], -37.6% (inactive); in experiment [7], -4.6% (inactive); in experiment [8] it was 9.66% (inactive). Also, the inhibition of aggregation in experiment [2] was 5.3% (inactive). In addition, the nuclei count in experiment [2] was found to be 107%; in experiment [3], 117%. Further, the fluorescence slope in experiment [4] is -0.576 (inactive); in experiment [6], 0.00687 (inactive). In experiment [5], the NADPH fluorescence slope was -1.6e-05 (inactive).
